Measured values from ChEMBL document CHEMBL3779819, “Design, synthesis and biological evaluation of LBM-A5 derivatives as potent P-glycoprotein-mediated multidrug resistance inhibitors” (Bioorg Med Chem, 2016).
Structures can show the parent of a compound that is named as a salt.

Columns and labels:
Format in all cases: cell-based
[1] = tested on: K562; assay: Cytotoxicity against human K562 cells assessed as cell viability after 48 hrs by MTT assay; conditions: K562, 48 h
In short: (§1)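 K562 and ADM-resistant, P-gp-overexpressing K562/A02 cells seeded at 1~2×10^4 per well, grown 24 h, then given graded compound doses in medium. Exposure 48 h, 37 °C, 5% CO2. MTT added for a further 4 h, absorbance read at 570 nm. IC50 taken from dose–response curves. Each experiment run three times.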

[2] = Cytotoxicity against human K562/A02 cells assessed as cell viability after 48 hrs by MTT assay; conditions: K562/A02, 48 h; in short: as §1
[3] = tested on: K562/A02; assay: Reversal of P-gp-mediated resistance to adriamycin in human K562/A02 cells assessed as reduction in adriamycin IC50 at 5 uM after 48 hrs by MTT assay relative to control
In short: (§2)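 K562/A02 cells in RPMI 1640 with 10% FBS, seeded and grown 24 h. Cells given a series of ADM concentrations with or without modulator at 5 μM for 48 h at 37 °C. MTT added for 4 h, A570 read. ADM IC50 from dose–response curves. RF = IC50 without modulator / IC50 with modulator. Triplicates, three independent repeats.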

[4] = (§3) Reversal of P-gp-mediated resistance to adriamycin in human K562/A02 cells assessed as reduction in adriamycin IC50 after 48 hrs by MTT assay; conditions: K562/A02, 48 h; in short: as §2
[5] = tested on: K562/A02; assay: as §3; in short: as §2
[6] = tested on: K562/A02; assay: Reversal of P-gp-mediated resistance to adriamycin in human K562/A02 cells assessed as reduction in adriamycin IC50 at 0.156 uM after 48 hrs by MTT assay relative to control
In short: (§4)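 K562/A02 cells in RPMI 1640 with 10% FBS, grown 24 h. Cells exposed 48 h at 37 °C to graded ADM concentrations, with or without modulator at 0.078–2.5 μM. MTT added for 4 h, A570 read. Reversal fold = ADM IC50 without modulator / ADM IC50 with modulator. Three independent experiments, mean±SEM.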

[7] = tested on: K562/A02; assay: Reversal of P-gp-mediated resistance to adriamycin in human K562/A02 cells assessed as reduction in adriamycin IC50 at 0.31 uM after 48 hrs by MTT assay relative to control; in short: as §4
[8] = tested on: K562/A02; assay: Reversal of P-gp-mediated resistance to adriamycin in human K562/A02 cells assessed as reduction in adriamycin IC50 at 0.625 uM after 48 hrs by MTT assay relative to control; in short: as §4
[9] = tested on: K562/A02; assay: Reversal of P-gp-mediated resistance to adriamycin in human K562/A02 cells assessed as reduction in adriamycin IC50 at 2.5 uM after 48 hrs by MTT assay relative to control; in short: as §4
[10] = tested on: K562/A02; assay: Reversal of P-gp-mediated resistance to adriamycin in human K562/A02 cells assessed as reduction in adriamycin IC50 at 1.25 uM after 48 hrs by MTT assay relative to control; in short: as §4
[11] = tested on: K562/A02; assay: Reversal of P-gp-mediated resistance to adriamycin in human K562/A02 cells assessed as reduction in adriamycin IC50 at 0.078 uM after 48 hrs by MTT assay relative to control; in short: as §4
[12] = tested on: K562/A02; assay: Potency index, ratio of verapamil to compound for inhibition of P-gp-mediated adriamycin efflux in human K562/A02 cells assessed as intracellular adriamycin accumulation at 5 uM
[13] = tested on: K562/A02; assay: Inhibition of P-gp-mediated adriamycin efflux in human K562/A02 cells assessed as intracellular adriamycin accumulation at 5 uM preincubated for 60 mins followed by adriamycin addition measured after 90 mins by flow cytometry
In short: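 K562/A02 cells (ADM-induced, P-gp-overexpressing) seeded at 1.5×10^5/well; modulator or 0.1% DMSO vehicle pre-incubated 60 min, then 20 μM ADM added for 90 min; cells washed three times with PBS at 4°C; retained intracellular ADM read as mean fluorescence intensity by flow cytometry; means±SD of two independent experiments.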

[14] = tested on: K562/A02; assay: Inhibition of P-gp-mediated adriamycin efflux in human K562/A02 cells assessed as increase in intracellular accumulation of adriamycin preincubated for 60 mins followed by adriamycin addition measured after 90 mins by flow cytometry
In short: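 K562/A02 cells seeded at 1.5×10^5 per well. Modulator (0.5, 2.5 or 5 μM) or 0.1% DMSO vehicle pre-incubated 60 min. ADM 20 μM then added for 90 min. Cells washed three times in PBS at 4 °C. Retained ADM read as mean fluorescence intensity by flow cytometry. Means±SD of two independent experiments.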

Row | Compound | IC50 [1] [µM] | IC50 [2] [µM] | fold change (FC) [3] | other results
1 | COc1cc2c(cc1OC)CN(CCn1cc(COc3ccc(C(C)(C)C)cc3)nn1)CC2 | > 100 | > 100 | 20.4 | 
2 | COc1cc2c(cc1OC)CN(CCn1cc(COc3ccc(C)cc3)nn1)CC2 | > 100 | > 100 | 6.2 | 
3 | COc1cc2c(cc1OC)CN(CCn1cc(COc3ccccc3OC)nn1)CC2 | > 100 | > 100 | 4.1 | 
4 | COc1cc2c(cc1OC)CN(CCc1ccc(-n3cc(COc4cccc5ccccc45)nn3)cc1)CC2 | > 100 | > 100 | 21 | 
5 | COc1cc2c(cc1OC)CN(CCc1ccc(-n3cc(COc4ccccc4)nn3)cc1)CC2 | > 100 | > 100 | 31.4 | EC50 [4]: 193 nM; Activity [5]: Dose-dependent effect; fold change (FC) [6]: 2.2; fold change (FC) [7]: 7.2; fold change (FC) [8]: 11.3; fold change (FC) [9]: 20.3; fold change (FC) [10]: 16.9; fold change (FC) [11]: 1.6; Ratio [12]: 1.5; Flu intensity [13]: 1280; inhibition [14]: Dose-dependent effect
6 | COc1ccc(CCN(C)CCCC(C#N)(c2ccc(OC)c(OC)c2)C(C)C)cc1OC (stereo unspecified) | 65.3 |  |  | 
7 | COc1cc2c(cc1OC)CN(CCc1ccc(-n3cc(COc4ccc(C(C)C)cc4)nn3)cc1)CC2 | > 100 | > 100 | 9.2 | 
8 | COc1cc2c(cc1OC)CN(CCn1cc(COc3ccc(F)cc3)nn1)CC2 | > 100 | > 100 | 2.7 | 
9 | COc1cc2c(cc1OC)CN(CCc1ccc(-n3cc(COc4ccc(C(C)(C)C)cc4)nn3)cc1)CC2 | 21.1 | > 100 | 9.3 | 
10 | COc1cc2c(cc1OC)CN(CCc1ccc(-n3cc(COc4ccc(C)cc4)nn3)cc1)CC2 | > 100 | > 100 | 5.8 | 
11 | COc1cc2c(cc1OC)CN(CCn1cc(COc3ccc4ccccc4c3)nn1)CC2 | > 100 | > 100 | 3.6 | 
12 | COc1cc2c(cc1OC)CN(CCc1ccc(-n3cc(COc4ccccc4NC(=O)c4ccccc4)nn3)cc1)CC2 | > 100 | > 100 | 23 | EC50 [4]: 484 nM
13 | COc1ccc(OCc2cn(-c3ccc(CCN4CCc5cc(OC)c(OC)cc5C4)cc3)nn2)cc1 | > 100 | > 100 | 3.5 | 
14 | COc1cc2c(cc1OC)CN(CCc1ccc(-n3cc(COc4ccccc4[N+](=O)[O-])nn3)cc1)CC2 | 48.8 | > 100 | 7.4 | 
15 | COc1cc2c(cc1OC)CN(CCn1cc(COc3ccc(C(C)C)cc3)nn1)CC2 | > 100 | > 100 | 7.7 | 
16 | COc1cc2c(cc1OC)CN(CCn1cc(COc3cccc4ccccc34)nn1)CC2 | > 100 | > 100 | 5.7 | 
17 | COc1cc2c(cc1OC)CN(CCc1ccc(-n3cc(COc4ccc([N+](=O)[O-])cc4)nn3)cc1)CC2 | 49.2 | > 100 | 5.4 | 
18 | CCc1ccc(OCc2cn(CCN3CCc4cc(OC)c(OC)cc4C3)nn2)cc1 | > 100 | > 100 | 6.1 | 
19 | COc1ccc(C(=O)Nc2ccccc2C(=O)Nc2ccc(CCN3CCc4cc(OC)c(OC)cc4C3)cc2)cc1OC | 19.6 | 50.1 | 30.4 | 
20 | COc1cc2c(cc1OC)CN(CCc1ccc(-n3cc(COc4cccc5cccnc45)nn3)cc1)CC2 | 28 | > 100 | 10 | 
21 | COc1cc2c(cc1OC)CN(CCn1cc(COc3ccccc3C(C)(C)C)nn1)CC2 | > 100 | > 100 | 9.6 | 
22 | COc1ccc(OCc2cn(CCN3CCc4cc(OC)c(OC)cc4C3)nn2)cc1 | > 100 | > 100 | 3.4 | 
23 | COc1cc2c(cc1OC)CN(CCn1cc(COc3ccc(C)c(C)c3)nn1)CC2 | > 100 | > 100 | 9.1 | 
24 | COc1cc2c(cc1OC)CN(CCc1ccc(-n3cc(COc4ccc(OC(F)(F)F)cc4)nn3)cc1)CC2 | 37.4 | > 100 | 5.9 | 
25 | COc1cc2c(cc1OC)CN(CCc1ccc(-n3cc(COc4ccc5ccccc5c4)nn3)cc1)CC2 | > 100 | > 100 | 8.5 | 
26 | CCc1ccc(OCc2cn(-c3ccc(CCN4CCc5cc(OC)c(OC)cc5C4)cc3)nn2)cc1 | > 100 | > 100 | 9.1 | 
27 | COc1cc2c(cc1OC)CN(CCn1cc(COc3ccc([N+](=O)[O-])cc3)nn1)CC2 | > 100 | > 100 | 3.1 | 
28 | COc1cc2c(cc1OC)CN(CCn1cc(COc3ccc(C)cc3C)nn1)CC2 | > 100 | > 100 | 4.6 | 
29 | COc1cccc2c1C(=O)c1c(O)c3c(c(O)c1C2=O)C[C@@](O)(C(=O)CO)C[C@@H]3O[C@H]1C[C@H](N)[C@H](O)[C@H](C)O1 [DOXORUBICIN HYDROCHLORIDE] | 6.23 | 38 |  | 
